Results published in article PMC4277779 (Journal of the American Chemical Society, 2014).
Non-standard residues stand in square brackets, D forms with d. No end group written: not given here. Orn = NCCC[C@H](N)C(=O)O

How the values were obtained:
[1] = Far-UV circular dichroism: effects of pH and temperature; type: physicochemical; conditions: 4 to 20 to 37 °C, phosphate buffer
Method in brief: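 Far-UV CD spectra of the test peptides were recorded in phosphate buffer (pH 7.0) and in the NMR buffer (100 mM acetate, pH 3.8). A temperature series at 4, 20 and 37 °C was run in phosphate buffer.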

[2] = ΔδCαH-based β-hairpin population and thermodynamic analysis by NMR; type: physicochemical; conditions: relative to parent peptide I, 4 °C, pH 3.8; for ΔΔGfold: calculated for each reporter position and averaged
Method in brief: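 NMR samples were prepared in 100 mM acetate buffer, pH 3.8.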

[3] = 4 °C, cited from earlier work
[4] = aqueous buffer pH 3.8, ref 9a (Syud et al.)

Row | Substance | effect of temperature on far UV CD (in words) [1] | effect of residue replacement on β-hairpin population (in words) [2] | ΔΔGfold [2] | population of the β-hairpin conformation ([3]; aqueous buffer pH 3.8, NMR, ref 9b) | β-hairpin population at reporter position Ile 10 [3, 4] | β-hairpin population at reporter position Orn 8 [3, 4] | β-hairpin population at reporter position Val 3 [3, 4] | β-hairpin population at reporter position Val 5 [3, 4]
1 | Arg-Tyr-Val-TS--Val-DPro-Gly-Orn-Lys-Ile-Leu-Gln-NH2 [Peptide IV] | does not significantly alter | enhanced β-hairpin population | –0.6 ± 0.3 kcal/mol |  |  |  |  | 
2 | RYVEV[dP]G[Orn]KILQ-NH2 [Peptide I] | does not significantly alter |  |  | ~68% | 59% | 65% | 70% | 76%
3 | Arg-Tyr-Val-Glu-Val-DPro-Gly-Orn-TS+-Ile-Leu-Gln-NH2 [Peptide III] | does not significantly alter | enhanced β-hairpin population | –0.5 ± 0.4 kcal/mol |  |  |  |  | 
4 | Arg-Tyr-Val-Glu-Val-DPro-Gly-Orn-TO+-Ile-Leu-Gln-NH2 [Peptide II] |  | little effect on β-hairpin population | +0.1 ± 0.2 kcal/mol |  |  |  |  | 
